Experimental findings from ChEMBL document CHEMBL1134357, “Heterobifunctional ligands: practical chemoenzymatic synthesis of a cell adhesive glycopeptide that interacts with both selectins and integrins” (J Med Chem, 2001) are described below.

A short description of data set [1]: Association constant of compound against selectin L was determined. In a few lines:
(§1)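 SPR (IAsys): recombinant soluble human E-, P- or L-selectin is coupled to a BS3-activated aminosilane cuvette and the surface blocked with BSA. Binding is run in 10 mM PBS, 1 mM CaCl2, pH 7.2, at 25 °C. Ligand solution (0.01 mL into 0.2 mL total) is monitored for 20 min, and kinetic and equilibrium constants are derived from the binding curves.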

Data set [2] can be described thus: Association constant of compound against selectin P was determined. In a few lines: as §1
Data set [3] in a line: Association constant of compound against selectin E was determined. In a few lines: as §1
Data set [4] has as its target T1, P-selectin (Homo sapiens) (UniProt P16109).
T1 sequence (whole entry): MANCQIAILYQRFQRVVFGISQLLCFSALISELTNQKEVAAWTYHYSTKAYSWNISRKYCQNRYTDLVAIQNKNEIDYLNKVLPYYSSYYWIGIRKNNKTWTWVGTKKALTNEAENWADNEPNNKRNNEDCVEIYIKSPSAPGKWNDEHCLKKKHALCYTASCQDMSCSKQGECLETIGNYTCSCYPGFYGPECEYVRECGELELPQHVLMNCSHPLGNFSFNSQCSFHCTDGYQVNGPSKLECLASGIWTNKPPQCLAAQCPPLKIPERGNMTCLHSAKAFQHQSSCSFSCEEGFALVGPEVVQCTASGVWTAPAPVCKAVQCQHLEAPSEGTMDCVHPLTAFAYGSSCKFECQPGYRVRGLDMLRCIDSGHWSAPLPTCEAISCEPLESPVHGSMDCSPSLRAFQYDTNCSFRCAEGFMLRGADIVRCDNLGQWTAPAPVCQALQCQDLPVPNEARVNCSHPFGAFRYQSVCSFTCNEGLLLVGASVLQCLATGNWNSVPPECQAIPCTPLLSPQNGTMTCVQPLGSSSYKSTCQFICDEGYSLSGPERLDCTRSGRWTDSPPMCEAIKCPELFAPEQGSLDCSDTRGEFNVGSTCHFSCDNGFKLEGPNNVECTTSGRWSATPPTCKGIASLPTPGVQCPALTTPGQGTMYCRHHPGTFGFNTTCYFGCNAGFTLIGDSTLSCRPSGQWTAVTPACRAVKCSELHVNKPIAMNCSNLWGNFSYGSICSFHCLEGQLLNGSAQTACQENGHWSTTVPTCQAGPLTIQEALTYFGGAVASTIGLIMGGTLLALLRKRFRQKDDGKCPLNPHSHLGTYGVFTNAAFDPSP
Nature of the data set: Binding affinity of compound against selectin P was determined. In outline: as §1

The nature of data set [5]: Dissociation constant of compound against selectin L was determined. In a few lines:
as §1

Data set [6] can be described thus: Dissociation constant of compound against selectin P was determined. In a few lines:
as §1

The target in data set [7] is T2, L-selectin (Homo sapiens) (UniProt P14151).
T2 sequence (whole entry): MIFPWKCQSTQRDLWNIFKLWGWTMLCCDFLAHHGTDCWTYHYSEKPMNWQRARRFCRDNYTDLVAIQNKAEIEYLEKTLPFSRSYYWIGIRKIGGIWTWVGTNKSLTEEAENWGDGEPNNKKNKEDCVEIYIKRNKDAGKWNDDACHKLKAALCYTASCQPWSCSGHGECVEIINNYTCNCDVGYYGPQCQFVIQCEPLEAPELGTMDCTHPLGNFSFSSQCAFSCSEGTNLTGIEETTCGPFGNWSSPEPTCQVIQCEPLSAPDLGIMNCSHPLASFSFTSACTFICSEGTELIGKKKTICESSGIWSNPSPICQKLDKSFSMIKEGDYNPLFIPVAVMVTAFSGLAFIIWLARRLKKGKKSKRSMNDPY
The data set is described as follows: Binding affinity of compound against selectin L was determined. In a few lines:
as §1

The target of data set [8] is T3, E-selectin (Homo sapiens) (UniProt P16581).
T3 sequence (whole entry): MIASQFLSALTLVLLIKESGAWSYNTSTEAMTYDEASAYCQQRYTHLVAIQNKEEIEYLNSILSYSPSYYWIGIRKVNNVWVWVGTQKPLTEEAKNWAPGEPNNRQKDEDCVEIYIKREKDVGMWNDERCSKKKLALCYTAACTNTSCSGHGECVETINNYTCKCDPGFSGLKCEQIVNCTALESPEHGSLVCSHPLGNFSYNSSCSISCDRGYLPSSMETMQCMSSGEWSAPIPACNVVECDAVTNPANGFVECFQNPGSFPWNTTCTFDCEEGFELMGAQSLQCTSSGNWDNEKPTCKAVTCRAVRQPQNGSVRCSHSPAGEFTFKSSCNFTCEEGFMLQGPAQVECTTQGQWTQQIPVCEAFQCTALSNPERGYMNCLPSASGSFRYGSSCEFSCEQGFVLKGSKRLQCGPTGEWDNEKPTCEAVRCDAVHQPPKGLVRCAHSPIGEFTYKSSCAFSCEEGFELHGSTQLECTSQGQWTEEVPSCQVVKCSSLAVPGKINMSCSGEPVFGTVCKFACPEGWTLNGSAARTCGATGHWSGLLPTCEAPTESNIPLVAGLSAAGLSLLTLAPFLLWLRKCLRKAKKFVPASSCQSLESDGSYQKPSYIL
The data set is described as follows: Binding affinity of compound against selectin E was determined. In outline:
as §1

The nature of data set [9]: Dissociation constant of compound against selectin E was determined. In a few lines: as §1

Take `NC(N)=NCCC[C@H](N)C(=O)NCC(=O)N[C@@H](CC(=O)O)C(=O)N[C@@H](CO)C(=O)O`: the K ass was determined as 4.1 M⁻¹ s⁻¹ in [1], 89.1 M⁻¹ s⁻¹ in [2] and 4 M⁻¹ s⁻¹ in data set [3].
In the case of `N=C(N)NCCC[C@H](N)C(=O)NCC(=O)N[C@@H](CC(=O)O)C(=O)N[C@@H](CO)C(=O)O`, the Ka is 97000 M⁻¹ in data set [4], 5400 M⁻¹ in [7] and 6100 M⁻¹ in data set [8]. The K diss stood at 0.00077 s⁻¹ in [5], 0.00092 s⁻¹ in [6] and 0.00066 s⁻¹ in data set [9].
For the compound `CC(=O)N[C@H]1[C@H]([C@H](O)[C@H](O)CO)O[C@@](O[C@H]2[C@@H](O)[C@@H](CO)O[C@@H](O[C@@H]([C@H](O[C@@H]3O[C@@H](C)[C@@H](O)[C@@H](O)[C@@H]3O)[C@H](C=O)NC(C)=O)[C@H](O)CO)[C@@H]2O)(C(=O)O)C[C@@H]1O` [SIALYL LEWIS X], the K ass is 312.7 M⁻¹ s⁻¹ in data set [1], 229.6 M⁻¹ s⁻¹ in data set [2] and 21.1 M⁻¹ s⁻¹ in data set [3]. The Ka worked out at 880000 M⁻¹ in data set [4], 870 M⁻¹ in [7] and 12000 M⁻¹ in data set [8]. Besides, the K diss in data set [5] was 0.36 s⁻¹; in [6], 0.00026 s⁻¹; in data set [9], 0.0017 s⁻¹.
